Columns and labels:
[1] = species on record: Rattus norvegicus; assay: Ability to protect cerebellar granule cells (CGC) from iodoacetate (IAA)-induced toxicity; format: functional, cell-based
[2] = species on record: Rattus norvegicus; assay: Compound was tested for 50% Inhibition of lipid peroxidation in rat brain homogenate; format: functional
[3] = species on record: Rattus norvegicus; assay: Relative efficacy gives an indication of the percent of viable cells (Rat cerebellar granule cells) at the maximal efficacious concentration of 0.4 uM; format: functional
[4] = species on record: Rattus norvegicus; assay: Relative efficacy gives an indication of the percent of viable cells (Rat cerebellar granule cells) at the maximal efficacious concentration of 46.7 uM; format: functional
How it was run: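 Rat cerebellar granule cells exposed to 30 µM iodoacetate for 30 min in physiological salt solution, which was then replaced with maintenance medium containing test compound. Viability was read 24 h later. Relative efficacy is the percent of viable cells at the maximal efficacious concentration.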

[5] = species on record: Rattus norvegicus; assay: Relative efficacy gives an indication of the percent of viable cells (Rat cerebellar granule cells) at the maximal efficacious concentration of 26.8 uM; format: functional
[6] = species on record: Rattus norvegicus; assay: Relative efficacy gives an indication of the percent of viable cells (Rat cerebellar granule cells) at the maximal efficacious concentration of 77.8 uM; format: functional
[7] = species on record: Rattus norvegicus; assay: Relative efficacy gives an indication of the percent of viable cells (Rat cerebellar granule cells) at the maximal efficacious concentration of 0.3 uM; format: functional
[8] = species on record: Rattus norvegicus; assay: Relative efficacy gives an indication of the percent of viable cells (Rat cerebellar granule cells) at the maximal efficacious concentration of 33.3 uM; format: functional
[9] = species on record: Rattus norvegicus; assay: Relative efficacy gives an indication of the percent of viable cells (Rat cerebellar granule cells) at the maximal efficacious concentration of 6 uM; format: functional
[10] = species on record: Rattus norvegicus; assay: Relative efficacy gives an indication of the percent of viable cells (Rat cerebellar granule cells) at the maximal efficacious concentration of 5.0 uM; format: functional
[11] = species on record: Rattus norvegicus; assay: Relative efficacy gives an indication of the percent of viable cells (Rat cerebellar granule cells) at the maximal efficacious concentration of 0.6 uM; format: functional

Structure (SMILES)	IC50 [2] [µM]	EC50 [1] [µM]	further results
Cc1c(O)c(=O)ccn1CCSc1cc(C(C)(C)C)c(O)c(C(C)(C)C)c1	0.4	0.4	Relative efficacy [3]: 0.6
Cc1c(O)c(=O)ccn1C [DEFERIPRONE]	3.9	46.7	Relative efficacy [4]: 1
Cc1c(C)c2c(c(C)c1O)CCC(C)(C(=O)O)O2 (stereo not given) [TROLOX]	28.7	77.8	Relative efficacy [6]: 0.9
Cc1c(O)c(=O)ccn1CCc1cc(C(C)(C)C)c(O)c(C(C)(C)C)c1	0.3	0.3	Relative efficacy [7]: 0.9
Cc1cc(C(C)(C)C)c(O)c(C(C)(C)C)c1 [BUTYLATED HYDROXYTOLUENE]	5.9	6	Relative efficacy [9]: 0.9
CCNCc1cc(C(C)(C)C)c(O)c(C(C)(C)C)c1	14.8	5	Relative efficacy [10]: 0.9
Cc1c(O)c(=O)ccn1CCCCc1cc(C(C)(C)C)c(O)c(C(C)(C)C)c1	2.9	0.6	Relative efficacy [11]: 0.7

Continued, in another order:

IC50 [2] [µM]	Structure (SMILES)	EC50 [1] [µM]	further results
2	COc1cc(CCCn2ccc(=O)c(O)c2C)cc(OC)c1O	26.8	Relative efficacy [5]: 0.8
1	Cc1c(O)c(=O)ccn1CCCc1cc(C(C)(C)C)c(O)c(C(C)(C)C)c1	0.3	Relative efficacy [7]: 0.8
3.3	COc1cc(CCn2ccc(=O)c(O)c2C)cc(OC)c1O	33.3	Relative efficacy [8]: 0.9

Source: ChEMBL document CHEMBL1133778, “3,5-Disubstituted-4-hydroxyphenyls linked to 3-hydroxy-2-methyl-4(1H)-pyridinone: potent inhibitors of lipid peroxidation and cell toxicity” (J Med Chem, 2000)
